Reference: ChEMBL document CHEMBL1221394, “Anti-AIDS agents 79. Design, synthesis, molecular modeling and structure-activity relationships of novel dicamphanoyl-2',2'-dimethyldihydropyranochromone (DCP) analogs as potent anti-HIV agents” (Bioorg Med Chem, 2010)
≈ marks a conversion by molar mass, not a printed value.

Columns and labels:
[1] = test system: Human immunodeficiency virus 1; assay: Antiviral activity against HIV1 3B infected in human H9 cells; format: functional, organism-based; details: Human immunodeficiency virus 1, 3B
[2] = Therapeutic index, ratio of CC50 for human H9 cells to EC50 for HIV1 3B; format: cell-based; details: read-out: TI
[3] = Therapeutic index, ratio of IC50 for human TZM-b1 cells to EC50 for HIV1 NL4-3; format: cell-based; details: read-out: TI
In short: (§1)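 Cytotoxicity was measured with the CytoTox-Glo kit following the manufacturer's instructions. Antiviral EC50 came from the single-round TZM-bl luciferase assay: 200 TCID50 virus, eight 4-fold sample dilutions, 48 h, and 50% RLU reduction versus virus control after background subtraction.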

[4] = Cytotoxicity against human TZM-b1 cells; format: cell-based
In short: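 Cytotoxicity in TZM-bl cells read with the CytoTox-Glo luminescent assay, run according to the kit instructions.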

[5] = test system: Human immunodeficiency virus 1; assay: Antiviral activity against wild type HIV1 NL4-3 in human TZM-b1 cells after 48 hrs by luciferase reporter gene assay; format: functional, organism-based; details: Human immunodeficiency virus 1, NL4-3, TZM-b1, 48 h
In short: (§2)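 Single-round infection of TZM-bl cells with 200 TCID50 virus mixed with test sample at eight 4-fold serial dilutions. Incubated 48 h, then luciferase reagent was added and luminescence read. IC50 is the concentration giving 50% reduction in RLU versus virus-control wells, after subtracting background RLU.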

[6] = test system: Human immunodeficiency virus 1; assay: Antiviral activity against HIV1 RTMDR1 in human TZM-b1 cells after 48 hrs by luciferase reporter gene assay; format: functional, organism-based; details: Human immunodeficiency virus 1, RTMDR1, TZM-b1, 48 h; in short: as §2
[7] = Therapeutic index, ratio of IC50 for human TZM-b1 cells to EC50 for HIV1 RTMDR1; format: cell-based; details: read-out: TI; in short: as §1
[8] = test system: Human immunodeficiency virus 1; assay: Antiviral activity against HIV1 infected in human H9 cells; format: functional, organism-based; details: Human immunodeficiency virus 1, H9
[9] = Therapeutic index, ratio of CC50 for human H9 cells to EC50 for HIV1; format: cell-based; details: read-out: TI
[10] = test system: Human immunodeficiency virus 1; assay: Antiviral activity against HIV1 RTMDR1 in human MT4 cells; format: functional, organism-based; details: Human immunodeficiency virus 1, RTMDR1, MT4
[11] = Therapeutic index, ratio of CC50 for human H9 cells to EC50 for HIV1 RTMDR1; format: cell-based; details: read-out: TI
[12] = Solubility of the compound in water after 1 hr; format: physicochemical; details: for solubility: HPLC grade water, 1 h
In short: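 Excess solid compound was added to HPLC-grade water and sonicated in an ultrasonic bath at room temperature for 1 h. Undissolved solid was removed with a PTFE syringe filter. Dissolved concentration was quantified by HPLC on a C18 column (2.1 mm × 100 mm) at a flow rate of 200 μL/min.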

SMILES | EC50 [1] [nM] | selectivity ratio [2] | selectivity ratio [3] | IC50 [4] [nM] | EC50 [5] [nM] | EC50 [6] [nM] | selectivity ratio [7] | EC50 [8] [nM] | selectivity ratio [9] | EC50 [10] [nM] | selectivity ratio [11] | solubility [12] [µg/mL] | solubility at 1 h ([12]; water) [µg/mL]
Cc1cc(=O)oc2c3c(ccc12)OC(C)(C)[C@H](OC(=O)[C@@]12CC[C@@](C)(C(=O)O1)C2(C)C)[C@@H]3OC(=O)[C@@]12CC[C@@](C)(C(=O)O1)C2(C)C | 5.9 | 6660 |  |  |  |  |  |  |  |  |  |  | 
CCc1cc(=O)c2ccc3c(c2o1)[C@@H](OC(=O)[C@@]12CC[C@@](C)(C(=O)O1)C2(C)C)[C@@H](OC(=O)[C@@]12CC[C@@](C)(C(=O)O1)C2(C)C)C(C)(C)O3 |  |  | 94 | 6600 | 70 | 110 | 60 | 70 | 94 | 110 | 60 | < 0.9 | 
CNc1c(C)oc2c3c(ccc2c1=O)OC(C)(C)[C@H](OC(=O)[C@@]12CC[C@@](C)(C(=O)O1)C2(C)C)[C@@H]3OC(=O)[C@@]12CC[C@@](C)(C(=O)O1)C2(C)C |  |  | > 200 | > 60000 | 300 | 450 | > 130 |  |  |  |  |  | 
Cc1oc2c3c(ccc2c(=O)c1Br)OC(C)(C)[C@H](OC(=O)[C@@]12CC[C@@](C)(C(=O)O1)C2(C)C)[C@@H]3OC(=O)[C@@]12CC[C@@](C)(C(=O)O1)C2(C)C |  |  | 14 | 7700 | 550 | 570 | 14 |  |  |  |  |  | 
Cc1cc(=O)c2c(C)cc3c(c2o1)[C@@H](OC(=O)[C@@]12CC[C@@](C)(C(=O)O1)C2(C)C)[C@@H](OC(=O)[C@@]12CC[C@@](C)(C(=O)O1)C2(C)C)C(C)(C)O3 |  |  | 420 | 15000 | 36 | 49 | 310 |  |  |  |  |  | 5.2 (≈ 7.99 µM)
Cc1oc2c3c(cc(C)c2c(=O)c1Br)OC(C)(C)[C@H](OC(=O)[C@@]12CC[C@@](C)(C(=O)O1)C2(C)C)[C@@H]3OC(=O)[C@@]12CC[C@@](C)(C(=O)O1)C2(C)C |  |  | > 24 | > 14000 | 590 | 910 | > 15 |  |  |  |  |  | 
Cc1oc2c3c(c(Br)c(C)c2c(=O)c1Br)OC(C)(C)[C@H](OC(=O)[C@@]12CC[C@@](C)(C(=O)O1)C2(C)C)[C@@H]3OC(=O)[C@@]12CC[C@@](C)(C(=O)O1)C2(C)C |  |  | > 1.2 | > 12000 | 10000 | > 12000 |  |  |  |  |  |  | 
Cc1cc(=O)c2c(CBr)cc3c(c2o1)[C@@H](OC(=O)[C@@]12CC[C@@](C)(C(=O)O1)C2(C)C)[C@@H](OC(=O)[C@@]12CC[C@@](C)(C(=O)O1)C2(C)C)C(C)(C)O3 |  |  | 11 | 8900 | 810 | 1200 | 7.4 |  |  |  |  |  | 
CCc1cc(=O)c2c(C)cc3c(c2o1)[C@@H](OC(=O)[C@@]12CC[C@@](C)(C(=O)O1)C2(C)C)[C@@H](OC(=O)[C@@]12CC[C@@](C)(C(=O)O1)C2(C)C)C(C)(C)O3 |  |  | 110 | 11000 | 100 | 54 | 200 |  |  |  |  |  | 
CCc1cc(=O)c2c(CC)cc3c(c2o1)[C@@H](OC(=O)[C@@]12CC[C@@](C)(C(=O)O1)C2(C)C)[C@@H](OC(=O)[C@@]12CC[C@@](C)(C(=O)O1)C2(C)C)C(C)(C)O3 |  |  | > 120 | > 30000 | 250 | 340 |  |  |  |  |  |  | 
CC1(C)Oc2ccc3c(=O)cc(CBr)oc3c2[C@@H](OC(=O)[C@@]23CC[C@@](C)(C(=O)O2)C3(C)C)[C@H]1OC(=O)[C@@]12CC[C@@](C)(C(=O)O1)C2(C)C |  |  | 3 | 1700 | 550 | 560 | 3 |  |  |  |  |  | 
CC(Br)c1cc(=O)c2ccc3c(c2o1)[C@@H](OC(=O)[C@@]12CC[C@@](C)(C(=O)O1)C2(C)C)[C@@H](OC(=O)[C@@]12CC[C@@](C)(C(=O)O1)C2(C)C)C(C)(C)O3 (stereo partly drawn) |  |  |  | 3500 |  |  |  |  |  |  |  |  | 
CC(Br)(Br)c1cc(=O)c2ccc3c(c2o1)[C@@H](OC(=O)[C@@]12CC[C@@](C)(C(=O)O1)C2(C)C)[C@@H](OC(=O)[C@@]12CC[C@@](C)(C(=O)O1)C2(C)C)C(C)(C)O3 |  |  | 1.8 | 1800 | 1000 | 450 | 4 |  |  |  |  |  | 
CC1(C)Oc2ccc3c(=O)cc(CC#N)oc3c2[C@@H](OC(=O)[C@@]23CC[C@@](C)(C(=O)O2)C3(C)C)[C@H]1OC(=O)[C@@]12CC[C@@](C)(C(=O)O1)C2(C)C |  |  | 9.4 | 17000 | 1800 | 1400 | 12 |  |  |  |  |  | 
Cc1c(C#N)oc2c3c(ccc2c1=O)OC(C)(C)[C@H](OC(=O)[C@@]12CC[C@@](C)(C(=O)O1)C2(C)C)[C@@H]3OC(=O)[C@@]12CC[C@@](C)(C(=O)O1)C2(C)C |  |  | 290 | 40000 | 140 | 1900 | 21 |  |  |  |  |  | 
CNCc1cc(=O)c2ccc3c(c2o1)[C@@H](OC(=O)[C@@]12CC[C@@](C)(C(=O)O1)C2(C)C)[C@@H](OC(=O)[C@@]12CC[C@@](C)(C(=O)O1)C2(C)C)C(C)(C)O3 |  |  | > 100 | > 30000 | 290 | 690 | > 43 |  |  |  |  |  | 
CCc1oc2c3c(ccc2c(=O)c1Br)OC(C)(C)[C@H](OC(=O)[C@@]12CC[C@@](C)(C(=O)O1)C2(C)C)[C@@H]3OC(=O)[C@@]12CC[C@@](C)(C(=O)O1)C2(C)C |  |  | > 24 | > 27000 | 1100 | 990 | > 28 |  |  |  |  |  | 
Cc1oc2c3c(ccc2c(=O)c1I)OC(C)(C)[C@H](OC(=O)[C@@]12CC[C@@](C)(C(=O)O1)C2(C)C)[C@@H]3OC(=O)[C@@]12CC[C@@](C)(C(=O)O1)C2(C)C |  |  | 18 | 13000 | 730 | 1600 | 8 |  |  |  |  |  | 
CCc1oc2c3c(ccc2c(=O)c1C#N)OC(C)(C)[C@H](OC(=O)[C@@]12CC[C@@](C)(C(=O)O1)C2(C)C)[C@@H]3OC(=O)[C@@]12CC[C@@](C)(C(=O)O1)C2(C)C |  |  | > 54 | > 30000 | 550 | 790 | > 37 |  |  |  |  |  | 
Cc1oc2c3c(ccc2c(=O)c1N)OC(C)(C)[C@H](OC(=O)[C@@]12CC[C@@](C)(C(=O)O1)C2(C)C)[C@@H]3OC(=O)[C@@]12CC[C@@](C)(C(=O)O1)C2(C)C |  |  | 130 | 32000 | 250 | 470 | 68 |  |  |  |  |  | 
CCc1oc2c3c(ccc2c(=O)c1N)OC(C)(C)[C@H](OC(=O)[C@@]12CC[C@@](C)(C(=O)O1)C2(C)C)[C@@H]3OC(=O)[C@@]12CC[C@@](C)(C(=O)O1)C2(C)C |  |  | 190 | 23000 | 120 | 310 | 74 |  |  |  |  | 10.3 (≈ 15.5 µM) | 
CCc1oc2c3c(ccc2c(=O)c1NC)OC(C)(C)[C@H](OC(=O)[C@@]12CC[C@@](C)(C(=O)O1)C2(C)C)[C@@H]3OC(=O)[C@@]12CC[C@@](C)(C(=O)O1)C2(C)C |  |  | 73 | 32000 | 440 | 1100 | 29 |  |  |  |  |  | 
CC1(C)Oc2ccc3c(=O)cc(CN4CCOCC4)oc3c2[C@@H](OC(=O)[C@@]23CC[C@@](C)(C(=O)O2)C3(C)C)[C@H]1OC(=O)[C@@]12CC[C@@](C)(C(=O)O1)C2(C)C |  |  | > 14 | > 28000 |  |  | > 6.3 |  |  |  |  |  | 
CN(C)CCCN1CCN(Cc2cc(=O)c3ccc4c(c3o2)[C@@H](OC(=O)[C@@]23CC[C@@](C)(C(=O)O2)C3(C)C)[C@@H](OC(=O)[C@@]23CC[C@@](C)(C(=O)O2)C3(C)C)C(C)(C)O4)CC1 |  |  |  | 17000 |  |  |  |  |  |  |  |  | 
CC1(C)Oc2ccc3c(=O)cc(CNCc4ccncc4)oc3c2[C@@H](OC(=O)[C@@]23CC[C@@](C)(C(=O)O2)C3(C)C)[C@H]1OC(=O)[C@@]12CC[C@@](C)(C(=O)O1)C2(C)C |  |  | > 1.3 | > 27000 | 21000 |  | > 1.3 |  |  |  |  |  | 
Cc1cc(=O)c2ccc3c(c2o1)[C@@H](OC(=O)[C@@]12CC[C@@](C)(C(=O)O1)C2(C)C)[C@@H](OC(=O)[C@@]12CC[C@@](C)(C(=O)O1)C2(C)C)C(C)(C)O3 |  |  | 110 | 11000 | 100 | 190 | 58 |  |  |  |  |  | 
CC1(C)Oc2ccc3ccc(=O)oc3c2[C@@H](OC(=O)C23CCC(C)(C(=O)O2)C3(C)C)[C@H]1OC(=O)C12CCC(C)(C(=O)O1)C2(C)C (stereo partly drawn) | 49 | 328 |  |  |  |  |  |  |  |  |  |  | 
